Assay results reported in ChEMBL document CHEMBL1150426, “New C5-alkylated indolobenzazepinones acting as inhibitors of tubulin polymerization: cytotoxic and antitumor activities” (J Med Chem, 2008).
pIC50: −log10 of the molar value.

What was measured:
MDA-MB-435 = test: Antiproliferative activity against human MDA-MB-435 cells after 72 hrs; assay type: functional, cell-based; conditions: MDA-MB-435, 72 h
Outline: (§1)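 Cells were seeded at 5 × 10³ per well and cultured for 24 h. Test compound in DMSO (under 0.1%) was then added for 72 h. Resazurin was added for 2 h, and fluorescence was read at ex 560 nm / em 590 nm. IC50 was taken as the concentration giving a 50% fall in fluorescence versus untreated cells. Runs were done in triplicate.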

[1] = Antitumor activity against human U87 tumor transplanted in chick chorio-allantoic membrane assessed as reduction of tumor volume at 100 uM after 4 days; assay type: functional, U-87MG ATCC; design: scale not given: the % may be the effect or the level left
Outline: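 On embryonic day 10, 5 × 10⁶ U87 glioma cells were placed on the chick CAM. On day 2 of tumor growth, size-matched tumors were split into groups. From day 3 to day 6, 20 µL of compound at 100 µM was applied locally once daily, and controls got solvent. Volume was calculated as V = 4/3πr³ with r = 1/2√(length × width), using six tumors per group.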

KB = test: Cytotoxicity against human KB cells after 72 hrs; assay type: functional, cell-based
Outline: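 KB cells in EMEM (4.5 g/L glucose, 10% FCS, 1% glutamine) seeded 5 × 10³/well, dosed after 24 h with compound in DMSO (<0.1%). 72 h exposure, then resazurin 2 h; fluorescence ex 560/em 590 nm. IC50 = 50% fluorescence decrease versus untreated; triplicate.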

B16-F10 = test: Antiproliferative activity against mouse B16F10 cells after 72 hrs; assay type: functional, cell-based; conditions: B16-F10, 72 h; outline: as §1
HCT-116 = test: Antiproliferative activity against human HCT116 cells after 72 hrs; assay type: functional, cell-based; conditions: HCT-116, 72 h; outline: as §1
A549 = test: Antiproliferative activity against human A549 cells after 72 hrs; assay type: functional, cell-based; conditions: A549, 72 h; outline: as §1
[2] = Inhibition of sheep brain tubulin polymerization; design: species or system Ovis aries
Outline: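 Sheep brain tubulin (about 2–3 mg/mL), purified by two assembly–disassembly cycles, in 0.1 M MES, 0.5 mM MgCl₂, 1 mM EGTA, 1 mM GTP, pH 6.6. Assembly followed by turbidity at 350 nm, 37 °C.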

MDA-MB-231 = test: Antiproliferative activity against human MDA-MB-231 cells after 72 hrs; assay type: functional, cell-based; conditions: MDA-MB-231, 72 h; outline: as §1
[3] = Antitumor activity against human U87 tumor transplanted in chick chorio-allantoic membrane assessed as reduction of tumor volume at 10 uM after 4 days; assay type: functional, U-87MG ATCC; design: scale not given: the % may be the effect or the level left
Outline: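 U87 glioma cells (5 × 10⁶ in 20 µL medium) grafted on chick CAM on embryonic day 10; size-matched tumors grouped on day 2. 20 µL drug at 10 µM applied locally once daily, days 3–6 of tumor growth; controls got solvent. Volume V = 4/3πr³ from length and width, six tumors per group.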

SMILES	pIC50 (MDA-MB-435)	Activity [1]	pIC50 (KB)	pIC50 (B16-F10)	pIC50 (HCT-116)	pIC50 (A549)	pIC50 [2]	pIC50 (MDA-MB-231)	Activity [3]
COc1cc2c(c(OC)c1OC)-c1ccc(O)cc1[C@@H](NC(C)=O)CC2 [N-ACETYLCOLCHINOL]	6.85	42%	7.12	7.14	7.00	6.60	5.52	6.15	
CC[C@H]1NC(=O)c2[nH]c3ccccc3c2-c2ccccc21			7.46				5.74		
COc1cc2c(c(OC)c1OC)-c1ccc(OC)c(=O)cc1[C@@H](NC(C)=O)CC2 [COLCHICINE]	7.40		7.70	7.54	7.40			7.15	50%
CC1c2ccccc2-c2c(n(C)c3ccccc23)C(=O)N1C (configuration not stated)			4.55						
